Laboratory results from ChEMBL document CHEMBL3769305, “Glucose-functionalized amino-OPEs as biocompatible photosensitizers in PDT” (Eur J Med Chem, 2016).
Calls of active or inactive are those of the source. The rule behind the calls is not given here.

How the values were obtained:
[1] = Dark toxicity against human HaCaT cells assessed as cell survival at 5 uM incubated for 6 hrs measured after 24 hrs by MTT assay; format: cell-based; settings: read-out: Survival
Outline: (§1)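 Cells (HaCaT and HeLa in DMEM, HEp-2 in RPMI, each with 10% FBS, at 37 °C and 5% CO2) were treated at 60–70% confluence. The compound was added from a 10^-3 M DMSO stock in medium with 1% FBS (final DMSO <0.5%) at 3·10^-6 to 2.5·10^-5 M and kept in the dark (6 h per table footnote, 18 h per methods). After 24 h, MTT at 50 µg/mL for 4 h, read at 542 nm as % of control OD.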

[2] = Drug uptake in golgi apparatus of human HaCaT cells at 1 uM after 6 hrs by NBD dye-based fluorescence microscopy; format: ADME, cell-based
Outline: (§2)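 Cells grown on glass coverslips were incubated with 1×10^-6 M photosensitizer for 6 h at 37 °C, washed twice in PBS and imaged live by fluorescence microscopy. Organelle probes (ER-Tracker, ex 374/em 430 nm; NBD-Golgi, ex 466/em 536 nm) were applied for 30 min at the supplier's concentrations, and their patterns were compared with the compound signal.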

[3] = Drug uptake in golgi apparatus of human Hep2 cells at 1 uM after 6 hrs by NBD dye-based fluorescence microscopy; format: ADME, cell-based; settings: hep-2, 6 h; outline: as §2
[4] = Dark toxicity against human HaCaT cells assessed as cell survival at 3 uM incubated for 6 hrs measured after 24 hrs by MTT assay; format: cell-based; settings: read-out: Survival; outline: as §1
[5] = Dark toxicity against human HeLa cells assessed as cell survival at 5 uM incubated for 6 hrs measured after 24 hrs by MTT assay; format: cell-based; settings: read-out: Survival; outline: as §1
[6] = Dark toxicity against human Hep2 cells assessed as cell survival at 3 uM incubated for 6 hrs measured after 24 hrs by MTT assay; format: cell-based, HEp-2; settings: read-out: Survival; outline: as §1
[7] = Phototoxicity against human Hep2 cells incubated for 6 hrs followed by UV irradiation at 0.25 J/cm'2 measured after 24 hrs by MTT assay; format: functional, HEp-2
Outline: (§3)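 Cultures at 60–70% confluence were loaded with the photosensitizer for 6 h in medium with 1% FBS and <0.5% DMSO. Medium was then replaced and cells were irradiated with UVA (300–400 nm, 15.9 W/m² at 10 cm), then washed and kept in complete medium for 24 h. Survival was read by MTT (50 µg/mL, 4 h, 542 nm) as % of untreated control OD.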

HeLa [8] = experiment: Phototoxicity against human HeLa cells incubated for 6 hrs followed by UV irradiation at 0.25 J/cm'2 measured after 24 hrs by MTT assay; format: functional; outline: as §3
[9] = Phototoxicity against human Hep2 cells assessed as cell lethality at 3 to 250 uM incubated for 6 hrs followed by UV irradiation at 0.5 J/cm'2 measured after 24 hrs by MTT assay; format: functional, HEp-2; outline: as §3
HaCaT [10] = experiment: Phototoxicity against human HaCaT cells assessed as cell lethality at 3 to 250 uM incubated for 6 hrs followed by UV irradiation at 1 J/cm'2 measured after 24 hrs by MTT assay; format: cell-based; outline: as §3
HaCaT [11] = experiment: Induction of cell morphological changes in human HaCaT cells assessed as cell elongation at 3 to 5 uM after 24 hrs by Hoechst 33258 staining-based phase contrast microscopy in presence of UVA light
HaCaT [12] = experiment: Induction of cell morphological changes in human HaCaT cells assessed as appearance of apoptotic cells with membrane blebbing at 3 to 5 uM after 24 hrs by Hoechst 33258 staining-based phase contrast microscopy in presence of UVA light
HeLa [13] = experiment: Induction of cell morphological changes in human HeLa cells assessed as cytoplasmic retraction at 3 to 5 uM after 24 hrs by Hoechst 33258 staining-based phase contrast microscopy in presence of UVA light; format: functional
HeLa [14] = experiment: Induction of cell morphological changes in human HeLa cells assessed as cytoplasmic vacuolization at 3 to 5 uM after 24 hrs by Hoechst 33258 staining-based phase contrast microscopy in presence of UVA light; format: functional
HaCaT [15] = experiment: Induction of morphological changes in human HaCaT cells assessed as nuclear retraction at LD50 after 24 hrs by Hoechst 33258 staining-based fluorescence microscopy in presence of UVA light; format: cell-based
HaCaT [16] = experiment: Induction of apoptotic morphological changes in human HaCaT cells at LD50 after 24 hrs by Hoechst 33258 staining-based fluorescence microscopy in presence of UVA light; format: cell-based
HeLa [17] = experiment: Induction of apoptotic morphological changes in human HeLa cells at LD50 after 24 hrs by Hoechst 33258 staining-based fluorescence microscopy in presence of UVA light; format: functional, cell-based
HeLa [18] = experiment: Induction of necrotic morphological changes in human HeLa cells at LD50 after 24 hrs by Hoechst 33258 staining-based fluorescence microscopy in presence of UVA light; format: functional, cell-based
HaCaT [19] = experiment: Phototoxicity against human HaCaT cells assessed as appearance of rounded cells at LD50 after 24 hrs by acridine orange/ethidium bromide staining-based assay in presence of 0.25 to 0.5 J/cm'2 UVA light; format: cell-based
Outline: (§4)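 Cells (HaCaT, HeLa in DMEM; HEp-2 in RPMI; 10% FBS) at 60–70% confluence were incubated 6 h with 3·10^-6 M photosensitizer (DMSO stock diluted in medium with 1% FBS, final DMSO <0.5%). Medium was replaced and cells were given 0.25 J/cm² UVA (300–400 nm). 24 h later, cells were stained live with 50 µg/ml AO plus 50 µg/ml EtBr in PBS. Within 15 min, 200 cells per condition were scored as living, rounded, apoptotic or necrotic.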

HEp-2 [20] = experiment: Increase in mitotic nuclei level in human Hep2 cells at LD50 after 24 hrs by Hoechst 33258 staining-based fluorescence microscopy in presence of UVA light; format: functional, cell-based
HeLa [21] = experiment: Induction of necrosis in human HeLa cells at LD50 after 24 hrs by acridine orange/ethidium bromide staining-based assay in presence of 0.25 to 0.5 J/cm'2 UVA light; format: functional, cell-based
HEp-2 [22] = experiment: Induction of necrosis in human Hep2 cells at LD50 after 24 hrs by acridine orange/ethidium bromide staining-based assay in presence of 0.25 to 0.5 J/cm'2 UVA light; format: functional, cell-based; outline: as §4
HeLa [23] = experiment: Phototoxicity against human HeLa cells assessed as appearance of rounded cells at LD50 after 24 hrs by acridine orange/ethidium bromide staining-based assay in presence of 0.25 to 0.5 J/cm'2 UVA light; format: functional, cell-based; outline: as §4
[24] = Induction of microtubule disruption in human Hep2 cells assessed as abnormality in chromosome distribution at LD50 after 24 hrs by immunofluorescence assay in presence of UVA light; format: cell-based; settings: HEp-2
HeLa [25] = experiment: Induction of microtubule disruption in human HeLa cells assessed as increase in mitotic index at LD50 after 24 hrs by immunofluorescence assay in presence of UVA light; format: cell-based
[26] = Induction of microtubule disruption in human HaCaT cells assessed as appearance of apoptotic morphology at LD50 after 24 hrs by immunofluorescence assay in presence of UVA light; format: cell-based
HEp-2 [27] = experiment: Induction of cell morphological changes in human Hep2 cells assessed as deep deformation of cell membrane at LD90 after 24 hrs by Hoechst 33258 staining-based phase contrast microscopy in presence of 1 to 2 J/Cm'2 UVA light; format: functional

Q: Which viability at 6 h, 5 µM [1] does the source give for `COc1cc(C#Cc2ccc(C#CCO[C@@H]3O[C@H](CO)[C@@H](O)[C@H](O)[C@H]3O)cc2N(C)C)c(OC)cc1C#Cc1ccc(C#CCO[C@@H]2O[C@H](CO)[C@@H](O)[C@H](O)[C@H]2O)cc1N(C)C` here?
A: 90.9%

Q: What about the Drug uptake [2] of the same compound?
A: Active

Q: What about the Drug uptake [3] of the same compound?
A: Active

Q: And the viability at 6 h, 3 µM [4]?
A: 91.5%

Q: What about the viability at 6 h, 5 µM [5] of the same compound?
A: 93.5%

Q: And the viability at 6 h, 3 µM [6]?
A: 97.7%

Q: And the LD50 [7]?
A: 3 ×10⁻⁶ M

Q: And the LD50 (HeLa [8])?
A: 3 ×10⁻⁶ M

Q: What about the mortality [9] of the same compound?
A: >50%

Q: What about the mortality (HaCaT [10]) of the same compound?
A: > 50%

Q: What about the Activity (HaCaT [11]) of the same compound?
A: Toxic

Q: What about the Activity (HaCaT [12]) of the same compound?
A: Toxic

Q: What about the Activity (HeLa [13]) of the same compound?
A: Active

Q: And the Activity (HeLa [14])?
A: Active

Q: What about the Activity (HaCaT [15]) of the same compound?
A: Toxic

Q: What about the Activity (HaCaT [16]) of the same compound?
A: Toxic

Q: And the Activity (HeLa [17])?
A: Active

Q: And the Activity (HeLa [18])?
A: Active

Q: And the Activity (HaCaT [19])?
A: Toxic

Q: And the Activity (HEp-2 [20])?
A: Active

Q: And the Activity (HeLa [21])?
A: Active

Q: What about the Activity (HEp-2 [22]) of the same compound?
A: Active

Q: And the Activity (HeLa [23])?
A: Active

Q: And the Activity [24]?
A: Active

Q: What about the Activity (HeLa [25]) of the same compound?
A: Active

Q: What about the Activity [26] of the same compound?
A: Toxic

Q: And the Activity (HEp-2 [27])?
A: Active

Q: For `COc1cc(C#Cc2ccc(C#Cc3cc(OC)c(C#CCO[C@@H]4O[C@H](CO)[C@@H](O)[C@H](O)[C@H]4O)cc3OC)c(N(C)C)c2)c(OC)cc1C#CCO[C@@H]1O[C@H](CO)[C@@H](O)[C@H](O)[C@H]1O`, which viability at 6 h, 5 µM [1] is on record?
A: 91.4%

Q: And the Drug uptake [2]?
A: Active

Q: What about the Drug uptake [3] of the same compound?
A: Active

Q: What about the viability at 6 h, 3 µM [4] of the same compound?
A: 92.4%

Q: And the viability at 6 h, 5 µM [5]?
A: 95.4%

Q: What about the viability at 6 h, 3 µM [6] of the same compound?
A: 97.2%

Q: What about the LD50 [7] of the same compound?
A: 3 ×10⁻⁶ M

Q: What about the LD50 (HeLa [8]) of the same compound?
A: 3 ×10⁻⁶ M

Q: And the mortality [9]?
A: >50%

Q: What about the mortality (HaCaT [10]) of the same compound?
A: > 50%

Q: And the Activity (HaCaT [11])?
A: Toxic

Q: What about the Activity (HaCaT [12]) of the same compound?
A: Toxic

Q: What about the Activity (HeLa [13]) of the same compound?
A: Active

Q: What about the Activity (HeLa [14]) of the same compound?
A: Active

Q: And the Activity (HaCaT [15])?
A: Toxic

Q: What about the Activity (HaCaT [16]) of the same compound?
A: Toxic

Q: And the Activity (HeLa [17])?
A: Active

Q: What about the Activity (HeLa [18]) of the same compound?
A: Active

Q: What about the Activity (HaCaT [19]) of the same compound?
A: Toxic

Q: What about the Activity (HEp-2 [20]) of the same compound?
A: Active

Q: What about the Activity (HeLa [21]) of the same compound?
A: Active

Q: What about the Activity (HEp-2 [22]) of the same compound?
A: Active

Q: What about the Activity (HeLa [23]) of the same compound?
A: Active

Q: And the Activity [24]?
A: Active

Q: And the Activity (HeLa [25])?
A: Active

Q: What about the Activity [26] of the same compound?
A: Toxic

Q: And the Activity (HEp-2 [27])?
A: Active
